Assay results taken from ChEMBL document CHEMBL3808330, “Peroxide Natural Products from Plakortis zyggompha and the Sponge Association Plakortis halichondrioides-Xestospongia deweerdtae: Antifungal Activity against Cryptococcus gattii” (J Nat Prod, 2016).
≈ marks a conversion by molar mass, not a printed value.

How the values were obtained:
Pichia kudriavzevii = test: Antifungal activity against fluconazole-resistant Candida krusei after 48 hrs by microbroth dilution method; format: functional
In short: (§1)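 Microbroth dilution per CLSI protocol in antibiotic medium 3; growth read as optical density at 590 nm in microplate wells; MIC90 reported. C. albicans ATCC 14503; C. krusei patient isolate from UC Davis clinical microbiology; C. gattii and C. grubii strains gifted from UC Davis.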

Candida albicans = test: Antifungal activity against Candida albicans ATCC 14503 after 48 hrs by microbroth dilution method; format: functional; conditions: ATCC 14503, 48 h; in short: as §1
Cryptococcus neoformans = test: Antifungal activity against Cryptococcus grubii after 48 hrs by microbroth dilution method; format: functional; in short: as §1
[1] = system: Cryptococcus gattii species complex; test: Antifungal activity against Cryptococcus gattii after 48 hrs by microbroth dilution method; format: functional, Cryptococcus bacillisporus; in short: as §1
[2] = Stability assessed as drug degradation under ambient conditions by 1H-NMR spectroscopic method; format: physicochemical
[3] = Drug degradation in presence of 3-tert-butyl-4-hydroxy-5-methylphenyl sulfide at -20 degC after 48 hrs by 1H-NMR spectroscopic method; format: physicochemical
[4] = Drug degradation in presence of 3-tert-butyl-4-hydroxy-5-methylphenyl sulfide at -20 degC after 12 hrs by 1H-NMR spectroscopic method; format: physicochemical

Structure (SMILES)	MIC90 (Pichia kudriavzevii) [µM]	MIC90 (Candida albicans) [µM]	MIC90 (Cryptococcus neoformans) [µM]	MIC90 [1] [µM]	Stability [2]	Stability [3]	Stability [4]
CCCCCC[C@]1(CC)C[C@H](CC)[C@H](CC(=O)O)OO1	4.3 (≈ 1.23 µg/mL)	22 (≈ 6.3 µg/mL)	6 (≈ 1.72 µg/mL)	9.6 (≈ 2.75 µg/mL)	–	–	–
CC(=C\Cc1ccccc1)/C=C(\C)C[C@@H](C)C[C@@]1(C)C[C@@](C)(/C=C/C(=O)O)OO1	–	> 100	–	> 100	Unstable	Unstable	Stable
CCCCC[C@]1(CC)C[C@H](CC)[C@H](CC(=O)OC)OO1	–	> 100	–	> 100	–	–	–
C[C@H](CCCCCCCCCc1ccccc1)C[C@]1(C)C[C@H](C)[C@H](CC(=O)O)OO1	2.7 (≈ 1.13 µg/mL)	13 (≈ 5.44 µg/mL)	3.4 (≈ 1.42 µg/mL)	2.4 (≈ 1 µg/mL)	–	–	–
CCCCCC[C@]1(CC)C[C@H](CC)[C@H](CC(=O)OC)OO1	–	> 100	–	> 100	–	–	–
C/C(=C\C=C\Cc1ccccc1)C[C@@H](C)C[C@@]1(C)C[C@@](C)(/C=C/C(=O)O)OO1	–	> 100	–	> 100	Unstable	Unstable	Stable
CCCCC[C@]1(CC)C[C@H](CC)[C@@H]([C@H](O)C(=O)O)O1	–	> 100	–	> 100	–	–	–
CCCCC[C@]1(CC)C[C@H](CC)[C@H](CC(=O)O)OO1	10 (≈ 2.72 µg/mL)	27 (≈ 7.35 µg/mL)	26 (≈ 7.08 µg/mL)	36 (≈ 9.81 µg/mL)	–	–	–
CC(=C\Cc1ccccc1)/C=C(\C)C[C@@H](C)C[C@@]1(C)C[C@@](C)(CC(=O)O)OO1	–	> 100	–	> 100	Unstable	Unstable	Stable
